# Experimental data gathered from unrelated publications.
# Each line is one published result; the experiments were not run side by side.
# CDK7 with cyclin H: Cyclin-dependent kinase 7, with cyclin H (CDK7, Homo sapiens, UniProt P50613)
# Dihydroorotate dehydrogenase, mitochondrial, putative: Dihydroorotate dehydrogenase, mitochondrial, putative (Plasmodium vivax, UniProt A5K1N1)
# HDAC6: Protein deacetylase HDAC6 (HDAC6, Homo sapiens, UniProt Q9UBN7)
# F2: Prothrombin (F2, Homo sapiens, UniProt P00734)
# KCNK18: Potassium channel subfamily K member 18 (KCNK18, Homo sapiens, UniProt Q7Z418)
# GRM7: Metabotropic glutamate receptor 7 (GRM7, Homo sapiens, UniProt Q14831)
# PDE4D: 3',5'-cyclic-AMP phosphodiesterase 4D (PDE4D, Homo sapiens, UniProt Q08499)
# MEP1B: Meprin A subunit beta (MEP1B, Homo sapiens, UniProt Q16820)
SMILES,target,read-out,mode,technique,time,setting,IC50 [µM]
C=CC(=O)Nc1ccc(N2CCC[C@@H](Nc3ncc(Cl)c(-c4c[nH]c5ccccc45)n3)C2)c(F)c1,CDK7 with cyclin H,enzyme activity,inhibitor,FRET,,,0.318
Cc1nc(Nc2ccc(C)c(Cl)c2)c2c(C)noc2n1,"Dihydroorotate dehydrogenase, mitochondrial, putative",enzyme activity,inhibitor,absorbance,,,0.26
O=C(N[C@@H](Cc1c[nH]c2ccccc12)C(=O)O)c1ccc(Cl)cc1,"Free fatty acid receptor 3 (FFAR3, Homo sapiens, UniProt O14843)",GTPγS binding,antagonist,,,cell membranes,> 31.6
CC(C)(C)n1nc(-c2ccc3nc(OC4CC4)ccc3c2)c(C(N)=O)c1N,"Mitogen-activated protein kinase 1 (MAPK1, Homo sapiens, UniProt P28482)",cell-free assay,,,,,> 10
CN1CCN(c2ccc(Nc3ncc4cc(C#N)c(=O)n(C5CCCC5)c4n3)cc2)CC1,"Dual specificity protein kinase TTK (TTK, Homo sapiens, UniProt P33981)",enzyme activity,inhibitor,,,,0.0668
Cc1nc(NC2CCc3cc(Br)ccc3C2)c2c(C)noc2n1 (stereo not drawn),"Dihydroorotate dehydrogenase, mitochondrial, putative",enzyme activity,inhibitor,absorbance,,,0.15
NC(=O)c1cccc(-c2cccc(OC(=O)NC3CCCCC3)c2)c1,"Liver carboxylesterase 1 (CES1, Homo sapiens, UniProt P23141)",enzyme activity,inhibitor,,,,0.039
Cc1nc2ccccc2n1Cc1c(F)c(F)c(C(=O)NO)c(F)c1F,HDAC6,enzyme activity,inhibitor,,,,3.5
COc1cc(/C=N/n2c(C)nc3ccc(C)cc3c2=O)cc([N+](=O)[O-])c1O,F2,enzyme activity,inhibitor,,,,210
CCOC(=O)C1=C(C)NC(C)=C(C(=O)OC)C1c1cccc([N+](=O)[O-])c1 (stereo not drawn),KCNK18,ion flux,inhibitor,,,,19.8
COc1ccc(-c2nsc(NC(=O)[C@@H]3C[C@H]3C)c2C)cc1,GRM7,calcium signal,antagonist,,,,> 12.5
N#Cc1nc(NCc2cccc(-c3cn(S(=O)(=O)c4ccccc4)c4ccccc34)c2)c2ncn(CCCO)c2n1,"Cathepsin B-like cysteine protease (Trypanosoma brucei, UniProt Q6R7Z5)",enzyme activity,inhibitor,,,,> 15
CC(C)C[C@H](NC(=O)[C@H](CCC(=O)O)NC(=O)[C@@H](NC(=O)[C@H](CO)NC(=O)[C@H](CCCCN)NC(=O)[C@H](CCC(N)=O)NC(=O)[C@H](Cc1ccc(O)cc1)NC(=O)[C@H](CCCNC(=N)N)NC(=O)[C@@H](N)CCCNC(=N)N)[C@@H](C)O)C(=O)O,"Antigen peptide transporter 1/Antigen peptide transporter 2 (Homo sapiens, UniProt Q03518+Q03519)",ligand displacement,,,,,0.1
Cc1nc2ccc(Br)cc2c(=O)n1/N=C/c1ccc(C(=O)O)cc1,F2,enzyme activity,inhibitor,,,,48.6
Cc1nc2ccccc2n1Cc1nc(C(=O)NO)co1,HDAC6,enzyme activity,inhibitor,,,,3.71
Cc1nc2ccc(Cl)cc2c(=O)n1NC(=O)CCl,F2,enzyme activity,inhibitor,,,,83.9
Cc1nc(NC2CCc3cc(Cl)ccc3C2)c2c(C)noc2n1 (stereo not drawn),"Dihydroorotate dehydrogenase, mitochondrial, putative",enzyme activity,inhibitor,absorbance,,,0.058
CCCON(Cc1ccc(C(=O)NO)cc1)C(=O)Nc1ccccc1,HDAC6,enzyme activity,inhibitor,fluorescence,,,0.02
COc1ccc(C2=NN(C3CCCCCC3)C(=O)[C@@H]3CC=CC[C@H]23)cc1-c1ccc(C(N)=O)cc1 (relative stereo),PDE4D,enzyme activity,inhibitor,,,,0.126
COCCOC(=O)C1=C(C)NC(C)=C(C(=O)OC(C)C)C1c1cccc([N+](=O)[O-])c1 (stereo not drawn),"Potassium channel subfamily K member 9 (KCNK9, Homo sapiens, UniProt Q9NPC2)",ion flux,inhibitor,,,,> 30
CC(C)=CCC[C@@H](C)c1ccc(C)c(O)c1,"UDP-glucuronosyltransferase 2B7 (UGT2B7, Homo sapiens, UniProt P16662)",enzyme activity,inhibitor,,1 h,,42.1
C[C@@H]1O[C@H](OP(=O)(O)OP(=O)(O)OC[C@H]2O[C@@H](n3cnc4c(=O)[nH]c(N)nc43)[C@H](O)[C@@H]2O)[C@@H](F)[C@H](O)[C@@H]1O,"Alpha-(1,3)-fucosyltransferase 7 (FUT7, Homo sapiens, UniProt Q11130)",cell-free assay,,,,,~2.5
COc1ccc(-c2coc(-c3cc(OC(F)(F)F)ccc3-n3cncn3)n2)cc1OC,GRM7,calcium signal,antagonist,,,,> 10
COc1cc(NCC(=O)Nn2c(C)nc3ccc(Cl)cc3c2=O)cc(OC)c1OC,F2,enzyme activity,inhibitor,,,,63.5
O=C(CCN(Cc1cccnc1)Cc1ccc2c(c1)OCO2)NO,MEP1B,enzyme activity,inhibitor,,,,9.65
COc1c(C(=O)/C=C(\O)c2ccccc2)ccc2occc12,CDK7 with cyclin H,enzyme activity,inhibitor,ADP detection,,,> 100
O=C(CCN(Cc1ccncc1)Cc1ccc(Cl)c(O)c1F)NO,MEP1B,enzyme activity,inhibitor,,,,0.703
O=c1cc(-c2ccccc2)oc2c1ccc1ccccc12,CDK7 with cyclin H,enzyme activity,inhibitor,ADP detection,,,> 100
CC(C)C[C@H](NC(=O)[C@H]1O[C@@H]1C(=O)O)C(=O)NCCCCN=C(N)N,"Calpain-1 catalytic subunit (CAPN1, Homo sapiens, UniProt P07384)",enzyme activity,inhibitor,,,,0.0309
CC#Cc1cncc(-c2ccc3c(c2)[C@@]2(N=C(C)C(N)=N2)[C@]2(CC[C@H](OC)CC2)C3)c1,"Cathepsin D (CTSD, Homo sapiens, UniProt P07339)",enzyme activity,inhibitor,,,,16.1
CCCC[C@H](NC(=O)[C@H](C)c1c(C)[nH]c2ccc(O)cc12)c1ncc(-c2cc3ccccc3nc2OC)[nH]1,HDAC6,enzyme activity,inhibitor,,,,> 45
COc1ccc(-c2noc(-c3cc(Cl)ccc3-n3cncn3)n2)c(F)c1OC,GRM7,calcium signal,antagonist,,,,> 30
COc1cc(/C=N/n2c(C)nc3ccc(Br)cc3c2=O)ccc1O,F2,enzyme activity,inhibitor,,,,42.5
CC[C@@H](C(=O)Nc1ccc(C(N)=O)c(F)c1)n1cc(OC)c(-c2cc(Cl)ccc2-n2cc(C(F)(F)F)nn2)cc1=O,F2,enzyme activity,inhibitor,,,,6.6
C=CC(=O)Nc1ccc(N2CCC[C@@H](Nc3ncc(Cl)c(-c4c[nH]c5ccccc45)n3)C2)cc1C,CDK7 with cyclin H,enzyme activity,inhibitor,FRET,,,0.197
COc1ccc2c(Oc3ccc4c(C(=O)Nc5ccccc5N)cccc4c3)ccnc2c1,"Potassium/sodium hyperpolarization-activated cyclic nucleotide-gated channel 4 (HCN4, Homo sapiens, UniProt Q9Y3Q4)",ion current,inhibitor,,,,> 10
COc1cc(/C=C2\SC(=O)NC2=O)cc(F)c1OCCNc1nc2c(cnn2C2CCCC2)c(=O)[nH]1,PDE4D,enzyme activity,inhibitor,,,,0.765
COC(=O)C1=C(C)NC(C)=C(C(=O)OCCN(C)Cc2ccccc2)C1c1cccc([N+](=O)[O-])c1 (stereo not drawn),KCNK18,ion flux,inhibitor,,,,21.9
CCOCc1nc(O)c(-c2nnc(Cc3ccc(Cl)cn3)o2)c(O)c1-c1c(OC)cccc1OC,"5-hydroxytryptamine receptor 1B (HTR1B, Homo sapiens, UniProt P28222)",ligand displacement,,radioligand,,,> 30
OCc1ccc2c(c1C#Cc1ccc(O)cc1)C(c1ccc(O)cc1)(c1ccc(O)cc1)c1cc(O)ccc1-2,PDE4D,enzyme activity,inhibitor,,,,0.267
O=C(CCN(Cc1ccc(Cl)cc1F)Cc1ccc(Cl)c(O)c1F)NO,MEP1B,enzyme activity,inhibitor,,,,0.274
COc1cc2c(NC3CCN(C)CC3)nc(N3CCCN(C)CC3)nc2cc1OCCCCCCN(C)C,"Histone-lysine N-methyltransferase EHMT2 (EHMT2, Homo sapiens, UniProt Q96KQ7)",enzyme activity,inhibitor,,,,1.5
